{"source": "ChEMBL document CHEMBL2176871", "about": "“Development of ligands at γ-aminobutyrric acid type A (GABAA) receptor subtype as new agents for pain relief” (Bioorg Med Chem, 2011)", "key": {"Mus musculus [1]": {"system": "Mus musculus", "assay": "Antihyperalgesic activity against streptozotocin-induced hyperalgesia in Swiss albino mouse […] assessed as licking latency time at 30 mg/kg, po after 45 mins by hot plate test (reference value: 9.2 +/- 0.8 secs)", "format": "functional"}, "Mus musculus [2]": {"system": "Mus musculus", "assay": "Antihyperalgesic activity against streptozotocin-induced hyperalgesia in Swiss albino mouse […] assessed as licking latency time at 30 mg/kg, po after 60 mins by hot plate test (reference value: 9.2 +/- 0.8 secs)", "format": "functional"}, "Rattus norvegicus [3]": {"system": "Rattus norvegicus", "assay": "Antinociceptive activity in Sprague-Dawley rat mononeuropathy pain model assessed as increase in injured paw pressure at 10 mg/kg, po after 15 mins by paw pressure test relative to non-treated control", "format": "functional", "in_short": "(§1)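 Chronic constriction injury: loose ligatures placed on the common sciatic nerve under chloral hydrate; contralateral sham dissection. Tested 14 days after surgery. Paw pressure applied at 32 g/s; threshold taken as the force causing the first struggle; cut-off 250 g; pretest outliers (<40 g or >75 g) excluded. Oral dosing in 10 ml/kg; read at 15, 30 and 45 min; compared with a CMC-treated group.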"}, "Rattus norvegicus [4]": {"system": "Rattus norvegicus", "assay": "Antinociceptive activity in Sprague-Dawley rat mononeuropathy pain model assessed as increase in injured paw pressure at 10 mg/kg, po after 45 mins by paw pressure test relative to non-treated control", "format": "functional", "in_short": "as §1"}, "Bos taurus": {"species": "Bos taurus", "assay": "Displacement of [3H]Ro151788 from GABA(A)/BzR in bovine cerebral cortex membrane at 10 uM", "format": "cell membranes", "in_short": "(§2)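 Bovine cerebral cortex membranes in 50 mM Tris-citrate pH 7.4; [3H]flumazenil displacement. Compounds first tested at a fixed 10 µM; Ki determined only when inhibition exceeded 80%, using at least six concentrations. Five experiments run in triplicate; IC50 obtained by iterative curve fitting and converted to Ki with the Cheng–Prusoff equation.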"}, "Rattus norvegicus [5]": {"system": "Rattus norvegicus", "assay": "Toxicity in Sprague-Dawley rat mononeuropathy pain model assessed as effect on contralateral paw pressure at 10 mg/kg, po after 45 mins by paw pressure test", "format": "organism-based", "set-up": "dose 10 mg/kg, route oral", "settings": "in vivo, 0.75 h", "in_short": "(§3)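 Same sciatic-ligation rat model, 14 days after surgery. Threshold measured on the non-operated contralateral hind paw by analgesimeter at 32 g/s; first-struggle endpoint; 250 g cut-off; pretest rats outside 40–75 g rejected. Compound given po in 10 ml/kg; readings at 15, 30 and 45 min.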"}, "Rattus norvegicus [6]": {"system": "Rattus norvegicus", "assay": "Toxicity in Sprague-Dawley rat mononeuropathy pain model assessed as effect on contralateral paw pressure at 60 mg/kg, po after 30 mins by paw pressure test", "format": "organism-based", "set-up": "dose 60 mg/kg, route oral", "settings": "in vivo, 0.5 h", "in_short": "as §3"}, "Mus musculus [7]": {"system": "Mus musculus", "assay": "Analgesic activity in Swiss albino mouse abdominal constriction model assessed as decrease in number of acetic acid-induced writhing at 10 to 30 mg/kg, po after 30 mins", "format": "functional, organism-based", "settings": "Abdomen", "in_short": "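Male Swiss albino mice (23–30 g). Compounds given po in 1% CMC vehicle 30 min before the test. Acetic acid 0.6% injected i.p. at 10 ml/kg. Stretching movements were counted for 10 min, starting 5 min after the acetic acid injection. 8–15 mice per group.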"}, "Rattus norvegicus [8]": {"system": "Rattus norvegicus", "assay": "Toxicity in Sprague-Dawley rat mononeuropathy pain model assessed as effect on contralateral paw pressure at 60 mg/kg, po after 45 mins by paw pressure test", "format": "organism-based", "set-up": "dose 60 mg/kg, route oral", "settings": "in vivo, 0.75 h", "in_short": "as §3"}, "Rattus norvegicus [9]": {"system": "Rattus norvegicus", "assay": "Toxicity in Sprague-Dawley rat mononeuropathy pain model assessed as effect on contralateral paw pressure at 1 mg/kg, po after 45 mins by paw pressure test", "format": "organism-based", "set-up": "dose 1 mg/kg, route oral", "settings": "in vivo, 0.75 h", "in_short": "as §3"}, "Rattus norvegicus [10]": {"system": "Rattus norvegicus", "assay": "Toxicity in Sprague-Dawley rat mononeuropathy pain model assessed as effect on contralateral paw pressure at 10 mg/kg, po after 15 mins by paw pressure test", "format": "organism-based", "set-up": "dose 10 mg/kg, route oral", "settings": "in vivo, 0.25 h", "in_short": "as §3"}, "Rattus norvegicus [11]": {"system": "Rattus norvegicus", "assay": "Antinociceptive activity in Sprague-Dawley rat mononeuropathy pain model assessed as increase in injured paw pressure at 30 mg/kg, po after 30 mins by paw pressure test relative to non-treated control", "format": "functional", "in_short": "as §1"}, "Rattus norvegicus [12]": {"system": "Rattus norvegicus", "assay": "Antinociceptive activity in Sprague-Dawley rat mononeuropathy pain model assessed as increase in injured paw pressure at 1 mg/kg, po after 45 mins by paw pressure test relative to non-treated control", "format": "functional", "in_short": "as §1"}, "Rattus norvegicus [13]": {"system": "Rattus norvegicus", "assay": "Toxicity in Sprague-Dawley rat mononeuropathy pain model assessed as effect on contralateral paw pressure at 30 mg/kg, po after 30 mins by paw pressure test", "format": "organism-based", "set-up": "dose 30 mg/kg, route oral", "settings": "in vivo, 0.5 h", "in_short": "as §3"}, "Rattus norvegicus [14]": {"system": "Rattus norvegicus", "assay": "Antinociceptive activity in Sprague-Dawley rat mononeuropathy pain model assessed as increase in injured paw pressure at 30 mg/kg, po after 45 mins by paw pressure test relative to non-treated control", "format": "functional", "in_short": "as §1"}, "Rattus norvegicus [15]": {"system": "Rattus norvegicus", "assay": "Antinociceptive activity in Sprague-Dawley rat mononeuropathy pain model assessed as increase in injured paw pressure at 60 mg/kg, po after 45 mins by paw pressure test relative to non-treated control", "format": "functional", "in_short": "as §1"}, "Mus musculus [16]": {"system": "Mus musculus", "assay": "Antihyperalgesic activity Swiss albino mouse […] assessed as licking latency time at 30 mg/kg, po after 60 mins by hot plate test (reference value: 17.9 +/- 1.1 secs)", "format": "functional", "in_short": "(§4)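 Hot plate at 52.5 ± 0.1 °C in non-diabetic male Swiss mice. Latency to licking of fore or hind paws was timed before dosing and every 15 min up to 60 min after oral dosing. Mice with pretest latencies below 12 s or above 18 s were excluded. Cut-off was 45 s.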"}, "Rattus norvegicus [17]": {"system": "Rattus norvegicus", "assay": "Antinociceptive activity in Sprague-Dawley rat mononeuropathy pain model assessed as increase in injured paw pressure at 60 mg/kg, po after 15 mins by paw pressure test relative to non-treated control", "format": "functional", "in_short": "as §1"}, "Mus musculus [18]": {"system": "Mus musculus", "assay": "Antihyperalgesic activity against streptozotocin-induced hyperalgesia in Swiss albino mouse […] assessed as licking latency time at 30 mg/kg, po after 15 mins by hot plate test (reference value: 9.2 +/- 0.8 secs)", "format": "functional"}, "Rattus norvegicus [19]": {"system": "Rattus norvegicus", "assay": "Toxicity in Sprague-Dawley rat mononeuropathy pain model assessed as effect on contralateral paw pressure at 30 mg/kg, po after 15 mins by paw pressure test", "format": "organism-based", "set-up": "dose 30 mg/kg, route oral", "settings": "in vivo, 0.25 h", "in_short": "as §3"}, "Rattus norvegicus [20]": {"system": "Rattus norvegicus", "assay": "Antinociceptive activity in Sprague-Dawley rat mononeuropathy pain model assessed as increase in injured paw pressure at 10 mg/kg, po after 30 mins by paw pressure test relative to non-treated control", "format": "functional", "in_short": "as §1"}, "Rattus norvegicus [21]": {"system": "Rattus norvegicus", "assay": "Antinociceptive activity in Sprague-Dawley rat mononeuropathy pain model assessed as increase in injured paw pressure at 1 mg/kg, po after 15 mins by paw pressure test relative to non-treated control", "format": "functional", "in_short": "as §1"}, "Rattus norvegicus [22]": {"system": "Rattus norvegicus", "assay": "Antinociceptive activity in Sprague-Dawley rat mononeuropathy pain model assessed as increase in injured paw pressure at 60 mg/kg, po after 30 mins by paw pressure test relative to non-treated control", "format": "functional", "in_short": "as §1"}, "[23]": {"assay": "Displacement of [3H]Ro151788 from GABA(A)/BzR in bovine cerebral cortex membrane", "format": "cell membranes, Bos taurus", "in_short": "as §2"}, "Mus musculus [24]": {"system": "Mus musculus", "assay": "Antihyperalgesic activity Swiss albino mouse […] assessed as licking latency time at 30 mg/kg, po after 15 mins by hot plate test (reference value: 17.9 +/- 1.1 secs)", "format": "functional", "in_short": "as §4"}, "Rattus norvegicus [25]": {"system": "Rattus norvegicus", "assay": "Antinociceptive activity in Sprague-Dawley rat mononeuropathy pain model assessed as increase in injured paw pressure at 1 mg/kg, po after 30 mins by paw pressure test relative to non-treated control", "format": "functional", "in_short": "as §1"}, "Mus musculus [26]": {"system": "Mus musculus", "assay": "Anxiolytic-like activity in Swiss albino mouse at 10 to 30 mg/kg, po after 30 mins by light/dark box test", "format": "functional, organism-based", "in_short": "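Male Swiss mice tested in a two-compartment light/dark box. Transfers between compartments and time spent in the lit side recorded. Compound given po 30 min before testing, in 10 ml/kg; flumazenil given i.p. for antagonism; 8 mice per group.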"}, "Rattus norvegicus [27]": {"system": "Rattus norvegicus", "assay": "Toxicity in Sprague-Dawley rat mononeuropathy pain model assessed as effect on contralateral paw pressure at 1 mg/kg, po after 15 mins by paw pressure test", "format": "organism-based", "set-up": "dose 1 mg/kg, route oral", "settings": "in vivo, 0.25 h", "in_short": "as §3"}}, "note": "Active and inactive are the calls of the source.", "data": [{"smiles": "Cc1cnn2c1n[n+]([O-])c1ccc(OCc3ccccc3)cc12", "values": [{"measurement": "Time", "setting": "Mus musculus [1]", "result": 18.8, "unit": "s"}, {"measurement": "Time", "setting": "Mus musculus [2]", "result": 15.7, "unit": "s"}, {"measurement": "Activity", "setting": "Rattus norvegicus [3]", "result": 48.7, "unit": "g"}, {"measurement": "Activity", "setting": "Rattus norvegicus [4]", "result": 30.4, "unit": "g"}, {"measurement": "inhibition", "setting": "Bos taurus", "result": "> 80", "unit": "%"}, {"measurement": "Activity", "setting": "Rattus norvegicus [5]", "result": 63.5, "unit": "g"}, {"measurement": "Activity", "setting": "Rattus norvegicus [6]", "result": 60.8, "unit": "g"}, {"measurement": "Activity", "setting": "Mus musculus [7]", "result": "inactive"}, {"measurement": "Activity", "setting": "Rattus norvegicus [8]", "result": 57.2, "unit": "g"}, {"measurement": "Activity", "setting": "Rattus norvegicus [9]", "result": 59.1, "unit": "g"}, {"measurement": "Activity", "setting": "Rattus norvegicus [10]", "result": 60.4, "unit": "g"}, {"measurement": "Activity", "setting": "Rattus norvegicus [11]", "result": 44.2, "unit": "g"}, {"measurement": "Activity", "setting": "Rattus norvegicus [12]", "result": 30.8, "unit": "g"}, {"measurement": "Activity", "setting": "Rattus norvegicus [13]", "result": 63.8, "unit": "g"}, {"measurement": "Activity", "setting": "Rattus norvegicus [14]", "result": 35.2, "unit": "g"}, {"measurement": "Activity", "setting": "Rattus norvegicus [15]", "result": 31.5, "unit": "g"}, {"measurement": "Time", "setting": "Mus musculus [16]", "result": 17.2, "unit": "s"}, {"measurement": "Activity", "setting": "Rattus norvegicus [17]", "result": 50.1, "unit": "g"}, {"measurement": "Time", "setting": "Mus musculus [18]", "result": 14.9, "unit": "s"}, {"measurement": "Activity", "setting": "Rattus norvegicus [19]", "result": 62.7, "unit": "g"}, {"measurement": "Activity", "setting": "Rattus norvegicus [20]", "result": 40.1, "unit": "g"}, {"measurement": "Activity", "setting": "Rattus norvegicus [21]", "result": 32.3, "unit": "g"}, {"measurement": "Activity", "setting": "Rattus norvegicus [22]", "result": 40.8, "unit": "g"}, {"measurement": "Ki", "setting": "[23]", "result": 4.66, "unit": "nM"}, {"measurement": "Time", "setting": "Mus musculus [24]", "result": 17.2, "unit": "s"}, {"measurement": "Activity", "setting": "Rattus norvegicus [25]", "result": 34.5, "unit": "g"}, {"measurement": "Activity", "setting": "Mus musculus [26]", "result": "Active"}, {"measurement": "Activity", "setting": "Rattus norvegicus [27]", "result": 57.3, "unit": "g"}]}]}
